Experimental data from ChEMBL document CHEMBL1159046, “New thalidomide analogues derived through Sonogashira or Suzuki reactions and their TNF expression inhibition profiles” (Bioorg Med Chem, 2010).
Activity calls are given as the source filed them. No cut-off for these calls is given here.

Legend:
Jurkat [1] = assay: Inhibition of NF-kappaB-mediated TNF expression in human Jurkat T cells coexpressing GFP reporter gene at 100 uM by flow cytometry; format: cell-based
Procedure, shortened: (§1)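 Jurkat cells stably carrying GFP under an NF-κB-responsive human TNF promoter (FRT-Jurkat TNF) were treated with racemic compound (0.1% DMSO final) for 24 h. GFP was read by flow cytometry at 515 nm ([…]), gated on viable FSC/SSC cells. Inhibition is the percentage decrease in GFP versus 0.1% solvent control. Assays were run in triplicate.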

Jurkat [2] = assay: Cytotoxicity against human Jurkat T cells assessed as cell death at 10 uM after 24 hrs by flow cytometry; format: functional
Procedure, shortened: (§2)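 Jurkat T cells treated 24 h with compound (final DMSO 0.1%); cell death taken as % of cells with reduced size and granularity on flow cytometric forward- vs side-scatter plot, outside gate set on major solvent-only population; viability confirmed by propidium iodide staining (570 nm, FL2). Triplicate, racemic compounds.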

Jurkat [3] = assay: Inhibition of NF-kappaB-mediated TNF expression in human Jurkat T cells coexpressing GFP reporter gene at 10 uM by flow cytometry; format: cell-based; procedure, shortened: as §1
Jurkat [4] = assay: Induction of apoptosis in human Jurkat T cells at 10 uM after 24 hrs by flow cytometry; format: functional
Procedure, shortened: (§3)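 Apoptosis in Jurkat T cells after 24 h compound exposure: cells stained with FITC-labelled substrate for cleaved caspase-3 (NucView-488), % cells with increased green fluorescence counted by flow cytometry with positivity gate; solvent (0.1% DMSO) and untreated controls. Triplicate, racemic compounds; three independent experiments.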

Jurkat [5] = assay: Cytotoxicity against human Jurkat T cells assessed as viable cells at 10 uM after 24 hrs by flow cytometry; format: functional; conditions: read-out: Activity
Procedure, shortened: (§4)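 FRT-Jurkat TNF reporter cells were exposed to compound (racemic, 0.1% DMSO final) for 24 h and analysed by flow cytometry on FSC/SSC. Viable cells were counted as those inside the gate around the main population of solvent-only cells. Viability was confirmed by propidium iodide fluorescence at 570 nm (FL2). Assays were run in triplicate.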

Jurkat [6] = assay: Induction of apoptosis in human Jurkat T cells at 100 uM after 24 hrs by flow cytometry; format: functional
Procedure, shortened: (§5)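 Jurkat T cells were treated with compound for 24 h, with DMSO-only and untreated controls, then stained with a FITC-labelled substrate for cleaved caspase-3 (NucView-488). The apoptotic fraction was the percentage of cells with increased green fluorescence by flow cytometry. Cell death, taken as reduced size and granularity on FSC/SSC, was measured in parallel. Assays were run in triplicate.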

Jurkat [7] = assay: Cytotoxicity against human Jurkat T cells assessed as cell death at 100 uM after 24 hrs by flow cytometry; format: functional; procedure, shortened: as §2
Jurkat [8] = assay: Induction of apoptosis in human Jurkat T cells at 0.1 uM after 24 hrs by flow cytometry; format: functional; procedure, shortened: as §5
PBMC [9] = assay: Inhibition of PMA-induced TNF production in human PBMC at 1 uM by RT-PCR; format: functional, cell-based
Procedure, shortened: (§6)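 PBMCs from healthy volunteers were freshly isolated, activated, and cultured with compound or DMSO for 2 h. Endogenous TNF mRNA was quantified by reverse transcription and real-time PCR (50 cycles: 95 °C 10 s, 55 °C 15 s, 72 °C 20 s) and normalised to β-actin.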

Jurkat [10] = assay: Cytotoxicity against human Jurkat T cells assessed as viable cells at 0.1 uM after 24 hrs by flow cytometry; format: functional; conditions: read-out: Activity; procedure, shortened: as §4
Jurkat [11] = assay: Inhibition of NF-kappaB-mediated TNF expression in human Jurkat T cells coexpressing GFP reporter gene at 1 uM by flow cytometry; format: cell-based; procedure, shortened: as §1
PBMC [12] = assay: Inhibition of PMA-induced TNF production in human PBMC at 10 uM by RT-PCR; format: functional, cell-based; procedure, shortened: as §6
PBMC [13] = assay: Cytotoxicity against human PBMC assessed as cell death at 1 to 10 uM; format: cell-based
Jurkat [14] = assay: Inhibition of NF-kappaB-mediated TNF expression in human Jurkat T cells coexpressing GFP reporter gene at 0.1 uM by flow cytometry; format: cell-based; procedure, shortened: as §1
Jurkat [15] = assay: Cytotoxicity against human Jurkat T cells assessed as cell death at 0.1 uM after 24 hrs by flow cytometry; format: functional; procedure, shortened: as §2
Jurkat [16] = assay: Cytotoxicity against human Jurkat T cells assessed as viable cells at 1 uM after 24 hrs by flow cytometry; format: functional; conditions: read-out: Activity; procedure, shortened: as §4
Jurkat [17] = assay: Induction of apoptosis in human Jurkat T cells at 1 uM after 24 hrs by flow cytometry; format: functional; procedure, shortened: as §3

What does the source list for `CC(C)Oc1ccc(-c2ccc3c(c2)C(=O)N(C2CCC(=O)NC2=O)C3=O)cc1` (racemic)?
inhibition (Jurkat [1]): 59%; Activity (Jurkat [2]): 14%; inhibition (Jurkat [3]): 10%; Activity (Jurkat [4]): 12%; viability at 10 µM (Jurkat [5]): 90%; Activity (Jurkat [6]): 34%; Activity (Jurkat [7]): 51%

Which inhibition (Jurkat [1]) does the source give for `CC(C)Cc1ccc(-c2cccc3c2C(=O)N(C2CCC(=O)NC2=O)C3=O)cc1` (racemic) here?
Its inhibition is 86%.

And the inhibition (Jurkat [3])?
Its inhibition is 7%.

What about the Activity (Jurkat [4]) of the same compound?
The Activity was 7%.

What about the viability at 10 µM (Jurkat [5]) of the same compound?
The viability at 10 µM was 90%.

What about the Activity (Jurkat [6]) of the same compound?
The Activity was 96%.

And the Activity (Jurkat [7])?
Its Activity is 94%.

For `CC(C)Cc1ccc(-c2ccc3c(c2)C(=O)N(C2CCC(=O)NC2=O)C3=O)cc1` (racemic), which inhibition (Jurkat [1]) is on record?
The inhibition was 90%.

And the Activity (Jurkat [2])?
Its Activity is 6%.

And the inhibition (Jurkat [3])?
The inhibition was 5%.

What about the Activity (Jurkat [4]) of the same compound?
The Activity was 7%.

What about the viability at 10 µM (Jurkat [5]) of the same compound?
Its viability at 10 µM is 89%.

What about the Activity (Jurkat [6]) of the same compound?
Its Activity is 22%.

And the Activity (Jurkat [7])?
The Activity was 21%.

With `CC(C)Oc1ccc(-c2cccc3c2C(=O)N(C2CCC(=O)NC2=O)C3=O)cc1` (racemic) as the compound, how does the inhibition (Jurkat [1]) read?
The inhibition was 47%.

What about the inhibition (Jurkat [3]) of the same compound?
Its inhibition is 8%.

And the Activity (Jurkat [4])?
Its Activity is 8%.

And the viability at 10 µM (Jurkat [5])?
Its viability at 10 µM is 90%.

What about the Activity (Jurkat [6]) of the same compound?
The Activity was 30%.

And the Activity (Jurkat [7])?
Its Activity is 33%.

Which results are given for `O=CC#Cc1ccc2c(c1)C(=O)N(C1CCC(=O)NC1=O)C2=O` (racemic)?
Activity (Jurkat [8]): 7%; inhibition (Jurkat [1]): 85%; Activity (Jurkat [2]): 86%; Activity (PBMC [9]): Active; inhibition (Jurkat [3]): 86%; Activity (Jurkat [4]): 84%; viability at 10 µM (Jurkat [5]): 25%; viability at 0.1 µM (Jurkat [10]): 96%; inhibition (Jurkat [11]): 5%; Activity (PBMC [12]): Active; Activity (PBMC [13]): Active; inhibition (Jurkat [14]): 4%; Activity (Jurkat [15]): 4%; viability at 1 µM (Jurkat [16]): 95%; Activity (Jurkat [17]): 7%

For `CC(=O)c1ccc(-c2ccc3c(c2)C(=O)N(C2CCC(=O)NC2=O)C3=O)cc1` (racemic), which inhibition (Jurkat [1]) is on record?
Its inhibition is 26%.

How did the inhibition (Jurkat [1]) turn out when `CC(=O)c1ccc(-c2cccc3c2C(=O)N(C2CCC(=O)NC2=O)C3=O)cc1` (racemic) was run?
The inhibition was 17%.

`CC(C)(C)C#Cc1ccc2c(c1)C(=O)N(C1CCC(=O)NC1=O)C2=O` (racemic) was tested. Which inhibition (Jurkat [1]) did it give?
The inhibition was 19%.

`CC(C)(C)C#Cc1cccc2c1C(=O)N(C1CCC(=O)NC1=O)C2=O` (racemic) was tested. Which inhibition (Jurkat [1]) did it give?
Its inhibition is 24%.

For `CC(C)(O)C#Cc1ccc2c(c1)C(=O)N(C1CCC(=O)NC1=O)C2=O` (racemic), which inhibition (Jurkat [1]) is on record?
Its inhibition is 20%.

For `CC(C)(O)C#Cc1cccc2c1C(=O)N(C1CCC(=O)NC1=O)C2=O` (racemic), which inhibition (Jurkat [1]) is on record?
Its inhibition is 6%.

Which inhibition (Jurkat [1]) does the source give for `CNCC#Cc1ccc2c(c1)C(=O)N(C1CCC(=O)NC1=O)C2=O` (racemic) here?
Its inhibition is 10%.

For `Cc1ccc(-c2ccc3c(c2)C(=O)N(C2CCC(=O)NC2=O)C3=O)cc1` (racemic), which inhibition (Jurkat [1]) is on record?
Its inhibition is 14%.

With `Cc1ccc(-c2cccc3c2C(=O)N(C2CCC(=O)NC2=O)C3=O)cc1` (racemic) as the compound, how does the inhibition (Jurkat [1]) read?
Its inhibition is 10%.

For `N#CCCCC#Cc1ccc2c(c1)C(=O)N(C1CCC(=O)NC1=O)C2=O` (racemic), which inhibition (Jurkat [1]) is on record?
Its inhibition is 12%.

With `N#CCCCC#Cc1cccc2c1C(=O)N(C1CCC(=O)NC1=O)C2=O` (racemic) as the compound, how does the inhibition (Jurkat [1]) read?
Its inhibition is 9%.

How did the inhibition (Jurkat [1]) turn out when `NC(=O)c1ccc(-c2ccc3c(c2)C(=O)N(C2CCC(=O)NC2=O)C3=O)cc1` (racemic) was run?
Its inhibition is 10%.

With `NC(=O)c1ccc(-c2cccc3c2C(=O)N(C2CCC(=O)NC2=O)C3=O)cc1` (racemic) as the compound, how does the inhibition (Jurkat [1]) read?
The inhibition was 14%.

How did the inhibition (Jurkat [1]) turn out when `O=C1CCC(N2C(=O)c3ccc(-c4ccc(O)cc4)cc3C2=O)C(=O)N1` (racemic) was run?
The inhibition was 11%.

Which inhibition (Jurkat [1]) does the source give for `O=C1CCC(N2C(=O)c3ccc(-c4ccccc4)cc3C2=O)C(=O)N1` (racemic) here?
The inhibition was 12%.

Which inhibition (Jurkat [1]) does the source give for `O=C1CCC(N2C(=O)c3ccc(C#CCO)cc3C2=O)C(=O)N1` (racemic) here?
Its inhibition is 10%.

With `O=C1CCC(N2C(=O)c3ccc(C#Cc4ccccc4)cc3C2=O)C(=O)N1` (racemic) as the compound, how does the inhibition (Jurkat [1]) read?
Its inhibition is 6%.

How did the inhibition (Jurkat [1]) turn out when `O=C1CCC(N2C(=O)c3cccc(-c4ccc(O)cc4)c3C2=O)C(=O)N1` (racemic) was run?
The inhibition was 19%.

How did the inhibition (Jurkat [1]) turn out when `O=C1CCC(N2C(=O)c3cccc(-c4ccccc4)c3C2=O)C(=O)N1` (racemic) was run?
The inhibition was 14%.

How did the inhibition (Jurkat [1]) turn out when `O=C1CCC(N2C(=O)c3cccc(C#CCO)c3C2=O)C(=O)N1` (racemic) was run?
Its inhibition is 7%.

`O=C1CCC(N2C(=O)c3cccc(C#Cc4ccccc4)c3C2=O)C(=O)N1` (racemic) was tested. Which inhibition (Jurkat [1]) did it give?
The inhibition was 13%.

What does the source list for `O=C1CCC(N2C(=O)c3ccccc3C2=O)C(=O)N1` (racemic) [THALIDOMIDE]?
inhibition (Jurkat [1]): 6%; Activity (Jurkat [2]): 6%; inhibition (Jurkat [3]): 4%; Activity (Jurkat [4]): 7%; Activity (Jurkat [6]): 9%
